Test results from ChEMBL document CHEMBL2384952, “Synthesis, antifungal and cytotoxic activities of 2-aryl-3-((piperidin-1-yl)ethyl)thiazolidinones” (Eur J Med Chem, 2013).
Converted amounts (≈) assume the structure as drawn.

Key:
Rhodotorula [1] = assay: Ratio of fluconazole MIC to compound MIC for Rhodotorula species; format: functional
Rhodotorula [2] = assay: Antifungal activity against Rhodotorula species after 48 hrs by CLSI M27A3 broth microdilution method; format: functional
Summary of the method: (§1)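 Yeasts were kept on Sabouraud dextrose agar and subcultured at 35 °C for at least 2 days. They were suspended in saline to McFarland 0.5 and diluted in RPMI. Ten successive dilutions were made from a 1.6 mg/mL DMSO stock per CLSI broth microdilution, then incubated at 37 °C for 48 h. Growth was read visually against a growth-control well, and MIC is the lowest concentration inhibiting growth.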

Candida albicans = assay: Antifungal activity against Candida albicans after 48 hrs by CLSI M27A3 broth microdilution method; format: functional; summary of the method: as §1
Geotrichum = assay: Antifungal activity against Geotrichum species after 48 hrs by CLSI M27A3 broth microdilution method; format: functional; summary of the method: as §1
Candida parapsilosis = assay: Antifungal activity against Candida parapsilosis after 48 hrs by CLSI M27A3 broth microdilution method; format: functional; conditions: Lodderomyces parapsilosis; summary of the method: as §1
Vero [3] = assay: Cytotoxicity against African green monkey Vero cells at 394 ug/mL by neutral red dye uptake assay relative to control; format: cell-based; conditions: chlorocebus sabaeus
Summary of the method: (§2)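 Vero cells (over 99% viable by trypan blue exclusion) were exposed to serial compound dilutions in E-MEM, with fresh E-MEM as negative control, for 72 h at 37 °C, 5% CO2. Cells were then given 3.3 mg/L neutral red for 2 h, and the dye was extracted with 50% ethanol/1% acetic acid. A540 was read, and viability was calculated as treated/control absorbance × 100.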

Papiliotrema laurentii = assay: Antifungal activity against Cryptococcus laurentii after 48 hrs by CLSI M27A3 broth microdilution method; format: functional; summary of the method: as §1
[4] = system: Meyerozyma guilliermondii; assay: Antifungal activity against Candida guilliermondii after 48 hrs by CLSI M27A3 broth microdilution method; format: functional; summary of the method: as §1
Vero [5] = assay: Cytotoxicity against African green monkey Vero cells at 787 ug/mL by neutral red dye uptake assay relative to control; format: cell-based; conditions: chlorocebus sabaeus; summary of the method: as §2
Vero [6] = assay: Cytotoxicity against African green monkey Vero cells at 25 ug/mL by neutral red dye uptake assay relative to control; format: cell-based; conditions: chlorocebus sabaeus; summary of the method: as §2
Vero [7] = assay: Cytotoxicity against African green monkey Vero cells at 1575 ug/mL by neutral red dye uptake assay relative to control; format: cell-based; conditions: chlorocebus sabaeus; summary of the method: as §2
Vero [8] = assay: Cytotoxicity against African green monkey Vero cells at 3150 ug/mL by neutral red dye uptake assay relative to control; format: cell-based; conditions: chlorocebus sabaeus; summary of the method: as §2
Vero [9] = assay: Cytotoxicity against African green monkey Vero cells at 49 ug/mL by neutral red dye uptake assay relative to control; format: cell-based; conditions: chlorocebus sabaeus; summary of the method: as §2
Vero [10] = assay: Cytotoxicity against African green monkey Vero cells at 98 ug/mL by neutral red dye uptake assay relative to control; format: cell-based; conditions: chlorocebus sabaeus; summary of the method: as §2
Vero [11] = assay: Cytotoxicity against African green monkey Vero cells at 197 ug/mL by neutral red dye uptake assay relative to control; format: cell-based; conditions: chlorocebus sabaeus; summary of the method: as §2
Rhodotorula [12] = assay: Ratio of fluconazole MFC to compound MFC for Rhodotorula species; format: functional
Vero [13] = assay: Cytotoxicity against African green monkey Vero cells at 12.3 ug/mL by neutral red dye uptake assay relative to control; format: cell-based; conditions: chlorocebus sabaeus; summary of the method: as §2
Trichosporon asahii = assay: Antifungal activity against Trichosporon asahii after 48 hrs by CLSI M27A3 broth microdilution method; format: functional; summary of the method: as §1

Row | SMILES | MIC (Rhodotorula [2]) [µg/mL] | MIC (Candida albicans) [µg/mL] | MIC (Geotrichum) [µg/mL] | MIC (Candida parapsilosis) [µg/mL] | MIC (Papiliotrema laurentii) [µg/mL] | MIC [4] [µg/mL] | MFC (Rhodotorula [2]) [µg/mL] | MFC (Candida albicans) [µg/mL] | MFC (Geotrichum) [µg/mL] | MFC (Candida parapsilosis) [µg/mL] | Cell viability (Vero [3]) [%] | MFC (Papiliotrema laurentii) [µg/mL] | MFC [4] [µg/mL] | Cell viability (Vero [5]) [%] | Cell viability (Vero [6]) [%] | Cell viability (Vero [7]) [%] | Cell viability (Vero [8]) [%] | Cell viability (Vero [9]) [%] | Cell viability (Vero [10]) [%] | Cell viability (Vero [11]) [%] | further results
1 | O=C1CSC(c2cccc([N+](=O)[O-])c2)N1CCN1CCCCC1 (configuration not stated) | 16.5 (≈ 49.2 µM) | 50 (≈ 149 µM) | 100 (≈ 298 µM) | 100 (≈ 298 µM) | 100 (≈ 298 µM) | 100 (≈ 298 µM) | 16.5 (≈ 49.2 µM) | 50 (≈ 149 µM) | 100 (≈ 298 µM) | 100 (≈ 298 µM) | 60 | 100 (≈ 298 µM) | 100 (≈ 298 µM) | 15 | 100 | 7 | 2 | 100 | 94 | 75 | Ratio (Rhodotorula [1]): 1.6; Ratio (Rhodotorula [12]): 1.6; Cell viability (Vero [13]): 100%; MFC (Trichosporon asahii): > 400 µg/mL; MIC (Trichosporon asahii): > 400 µg/mL
2 | O=C1CSC(c2ccccc2[N+](=O)[O-])N1CCN1CCCCC1 (configuration not stated) | 25 (≈ 74.5 µM) | 55 (≈ 164 µM) | 25 (≈ 74.5 µM) | 50 (≈ 149 µM) | 100 (≈ 298 µM) | 25 (≈ 74.5 µM) | 25 (≈ 74.5 µM) | 55 (≈ 164 µM) | 25 (≈ 74.5 µM) | 50 (≈ 149 µM) | 100 | 100 (≈ 298 µM) | 25 (≈ 74.5 µM) | 100 | 100 | 24 | 30 | 100 | 100 | 100 | Cell viability (Vero [13]): 100%; MFC (Trichosporon asahii): 100 µg/mL (≈ 298 µM); MIC (Trichosporon asahii): 100 µg/mL (≈ 298 µM)

Second part, led by results:

Row | MIC (Rhodotorula [2]) [µg/mL] | MIC (Candida albicans) [µg/mL] | MIC (Geotrichum) [µg/mL] | MIC (Candida parapsilosis) [µg/mL] | MIC (Papiliotrema laurentii) [µg/mL] | MIC [4] [µg/mL] | SMILES | MFC (Rhodotorula [2]) [µg/mL] | MFC (Candida albicans) [µg/mL] | MFC (Geotrichum) [µg/mL] | MFC (Candida parapsilosis) [µg/mL] | Cell viability (Vero [3]) [%] | MFC (Papiliotrema laurentii) [µg/mL] | MFC [4] [µg/mL] | Cell viability (Vero [5]) [%] | Cell viability (Vero [6]) [%] | Cell viability (Vero [7]) [%] | Cell viability (Vero [8]) [%] | Cell viability (Vero [9]) [%] | Cell viability (Vero [10]) [%] | Cell viability (Vero [11]) [%] | further results
3 | 25 (≈ 81.1 µM) | 45 (≈ 146 µM) | 50 (≈ 162 µM) | 100 (≈ 324 µM) | 100 (≈ 324 µM) | 100 (≈ 324 µM) | O=C1CSC(c2ccc(F)cc2)N1CCN1CCCCC1 (configuration not stated) | 25 (≈ 81.1 µM) | 45 (≈ 146 µM) | 50 (≈ 162 µM) | 100 (≈ 324 µM) | 52 | 100 (≈ 324 µM) | 100 (≈ 324 µM) | 17 | 100 | 14 | 11 | 100 | 87 | 73 | Cell viability (Vero [13]): 100%; MFC (Trichosporon asahii): 100 µg/mL (≈ 324 µM); MIC (Trichosporon asahii): 100 µg/mL (≈ 324 µM)
4 | 16.5 (≈ 51.5 µM) | 100 (≈ 312 µM) | 41.5 (≈ 130 µM) | 100 (≈ 312 µM) | 100 (≈ 312 µM) | 100 (≈ 312 µM) | COc1ccccc1C1SCC(=O)N1CCN1CCCCC1 (configuration not stated) | 16.5 (≈ 51.5 µM) | 100 (≈ 312 µM) | 41.5 (≈ 130 µM) | 100 (≈ 312 µM) | 67 | 100 (≈ 312 µM) | 100 (≈ 312 µM) | 30 | 100 | 17 | 5 | 100 | 100 | 72 | Ratio (Rhodotorula [1]): 1.6; Ratio (Rhodotorula [12]): 1.6; Cell viability (Vero [13]): 100%; MFC (Trichosporon asahii): 50 µg/mL (≈ 156 µM); MIC (Trichosporon asahii): 50 µg/mL (≈ 156 µM)
5 | 33.5 (≈ 105 µM) | 75 (≈ 234 µM) | > 400 | 50 (≈ 156 µM) | 100 (≈ 312 µM) | 100 (≈ 312 µM) | COc1ccc(C2SCC(=O)N2CCN2CCCCC2)cc1 (configuration not stated) | 33.5 (≈ 105 µM) | 75 (≈ 234 µM) | > 400 | 50 (≈ 156 µM) | 73 | 100 (≈ 312 µM) | 100 (≈ 312 µM) | 33 | 100 | 11 | 11 | 100 | 89 | 87 | Cell viability (Vero [13]): 100%; MFC (Trichosporon asahii): > 400 µg/mL; MIC (Trichosporon asahii): > 400 µg/mL
6 | 33.5 (≈ 105 µM) | 100 (≈ 312 µM) | > 400 | 100 (≈ 312 µM) | 100 (≈ 312 µM) | 100 (≈ 312 µM) | COc1cccc(C2SCC(=O)N2CCN2CCCCC2)c1 (configuration not stated) | 33.5 (≈ 105 µM) | 100 (≈ 312 µM) | > 400 | 100 (≈ 312 µM) | 57 | 100 (≈ 312 µM) | 100 (≈ 312 µM) | 19 | 97 | 11 | 6 | 90 | 84 | 66 | Cell viability (Vero [13]): 100%; MFC (Trichosporon asahii): > 400 µg/mL; MIC (Trichosporon asahii): > 400 µg/mL
